Hits are enriched below; roughly 2.5% of the tested compounds scored in any of these assays.
TRPC6 inhibitor: mouse TRPC6 channel inhibitors, primary screen, cell-based, HEK293, membrane potential dye; B-score at 10 µM; Short transient receptor potential channel 6 (Mus musculus), Q61143; ACh-evoked depolarization; hits give low values; hit rate 1.1% among 310,000;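 active means B-score under library mean minus 3 SD, initial fluorescence not abnormally high, positive integrated signal ratio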;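 further: B-score derived from integrated fluorescence ratio over the kinetic read; more negative B-score means stronger inhibition of depolarization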
TRPC4 act: activators of mouse TRPC4 channel, primary screen, Fluo4 calcium, HEK293 TRPC4beta/mu-opioid cells; Fluo4 calcium fluorescence; hits give high values; B-score at 10 µM; hit rate 0.49% among 310,000; AID 2237, 2010;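 active means B-score above 5 SD of library B-scores, and initial fluorescence ratio not above library mean plus 5 SD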;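 further: positive B-score marks a calcium rise read as TRPC4 activation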
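Test system: HEK293 cells stably co-expressing mouse TRPC4beta and mu-opioid receptor | Schedule: Fluo4 dye loading 45 min at room temperature, 110 s recording | Measured by: Kinetic Fluo4 calcium fluorescence, 5 s baseline at 1 Hz | Evaluation: B score of integrated ratio | Controls: Buffer (low) and maximal DAMGO (high)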
TRPC6 act: mouse TRPC6 channel activators, primary screen, cell-based, HEK293, membrane potential dye | Short transient receptor potential channel 6 (Mus musculus), Q61143 | HEK293-TRPC6 membrane potential dye fluorescence; hits give high values | B-score at 10 µM | hit rate 0.13% among 310,000;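 active means B-score of the integrated fluorescence ratio above library mean plus 3 SD, and starting fluorescence ratio within library mean plus 5 SD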;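 further: higher score means more depolarization so channel activation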
DSG3 Ab inh: inhibitors of pemphigus antibody binding to DSG3, primary screen, biochemical, bead-based, flow cytometry, scFv-GFP | Desmoglein-3 (Homo sapiens), P32926 | DSG3-coupled beads, scFv-anti-DSG3-GFP binding; hits give low values | binding (percent of control), % at 10 µM | hit rate 0.48% among 310,000 | AID 588358, 2011;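 active means binding more than 3 SD below its plate's average and above zero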;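 further: hits lower antibody fragment binding to DSG3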
Target sequence (P32926 whole entry, looked up, the tested form may be a part): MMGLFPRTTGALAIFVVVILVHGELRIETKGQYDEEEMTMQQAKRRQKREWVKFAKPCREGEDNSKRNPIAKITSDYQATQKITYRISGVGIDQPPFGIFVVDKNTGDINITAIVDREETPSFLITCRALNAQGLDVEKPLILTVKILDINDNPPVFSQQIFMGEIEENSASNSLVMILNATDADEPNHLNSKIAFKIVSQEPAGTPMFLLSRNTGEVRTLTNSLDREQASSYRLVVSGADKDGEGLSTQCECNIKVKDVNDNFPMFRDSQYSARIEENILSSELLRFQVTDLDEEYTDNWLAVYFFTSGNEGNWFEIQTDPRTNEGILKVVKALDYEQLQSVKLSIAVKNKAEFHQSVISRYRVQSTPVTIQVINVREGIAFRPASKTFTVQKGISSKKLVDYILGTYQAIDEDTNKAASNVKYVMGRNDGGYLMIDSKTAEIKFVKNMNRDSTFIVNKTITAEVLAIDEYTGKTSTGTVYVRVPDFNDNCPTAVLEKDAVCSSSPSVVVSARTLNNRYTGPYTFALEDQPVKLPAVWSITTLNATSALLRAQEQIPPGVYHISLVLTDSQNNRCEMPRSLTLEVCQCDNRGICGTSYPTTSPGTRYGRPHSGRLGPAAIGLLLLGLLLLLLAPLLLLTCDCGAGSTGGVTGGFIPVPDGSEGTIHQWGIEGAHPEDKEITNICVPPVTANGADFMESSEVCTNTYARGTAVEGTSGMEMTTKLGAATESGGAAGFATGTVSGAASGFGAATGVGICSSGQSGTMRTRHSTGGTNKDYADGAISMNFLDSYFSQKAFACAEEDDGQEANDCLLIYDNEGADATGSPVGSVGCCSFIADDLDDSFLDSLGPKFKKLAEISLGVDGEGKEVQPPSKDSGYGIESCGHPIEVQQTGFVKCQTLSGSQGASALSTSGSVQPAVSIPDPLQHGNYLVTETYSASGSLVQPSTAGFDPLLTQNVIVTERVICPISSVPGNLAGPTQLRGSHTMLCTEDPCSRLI
TRPC4 potent: positive allosteric modulators of TRPC4, primary screen, cell-based, mouse TRPC4beta, HEK293 mu-opioid, Fluo-4 calcium; Short transient receptor potential channel 4 (Mus musculus), Q9QUQ5; DAMGO EC20, Fluo-4 Ca2+ flux; hits give high values; B-score at 10 µM; hit rate 0.42% among 310,000; AID 2227, 2009;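 active means B-score of calcium response area above 5 SD of library B-scores, with initial fluorescence ratio within 5 SD of library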;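 further: B-score of integrated fluorescence ratio over time as area under calcium response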
TRPC4 block: inhibitors of mouse TRPC4 channel, primary screen, Fluo4 calcium, HEK293 TRPC4beta/mu-opioid cells; Short transient receptor potential channel 4 (Mus musculus), Q9QUQ5; DAMGO-evoked Fluo4 calcium flux; hits give low values; B-score at 10 µM; hit rate 0.39% among 300,000; AID 2247, 2010;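 active means B-score over 3 SD under the library average, no early fluorescence shift, positive overall ratio signal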
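Assay system: HEK293 cells with stable TRPC4beta plus mu-opioid receptor expression. Dosing: single dose. Measured by: Fluo4 Ca2+ flux fluorescence. Also added: DAMGO in two steps, submaximal then maximal. Read-out: B score from integrated Fluo4 fluorescence ratio.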
TRPC4 spec 2: second check of whether TRPC6 inhibitors also affect mouse TRPC4; shares compounds with TRPC6 inhibitor; HEK293 TRPC4/MOR, membrane potential dye fluorescence; channel activated by saturating DAMGO dose; inhibition, % at 10 µM; hit rate 42% among 920; AID 2776;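 active means compounds whose fluorescence signal differed from control wells by over 3 SD, either direction, in both duplicate plates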
TRPC4 spec: mouse TRPC4 modulation by TRPC6 hits, confirmation, selectivity assay for TRPC6 inhibitor project, cell-based, HEK293 TRPC4/mu-opioid, membrane potential dye. shares compounds with TRPC6 inhibitor. membrane potential fluorescence. activity change, negative = inhibition, % at 10 µM. hit rate 61% among 920. AID 2777, 2010;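 active means rise or fall in signal beyond 3 SD of buffer-only wells in both replicate plates, either sign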;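 further: integrated kinetic ratio of fluorescence range over baseline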
HEK293 MPD ctr 2-1: nonspecific membrane potential effects, parental HEK293, confirmation, counter-screen for TRPC6 inhibitor project, cell-based, second counter screen | shares compounds with TRPC6 inhibitor | parental HEK293 membrane potential dye fluorescence; maximal acetylcholine challenge after compound addition | signal change vs control, % at 10 µM | hit rate 31% among 920 | AID 2779, 2010;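 active means membrane potential signal moving either way by over 3 SD of the maximum-effect control, in both duplicate plates, meaning non-specific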
HEK293 MPD ctr-1: membrane potential modulation in parental HEK293, confirmation, counter-screen for TRPC6 inhibitor project, cell-based. shares compounds with TRPC6 inhibitor. parental HEK293 membrane potential dye fluorescence. membrane potential signal change, % at 10 µM. hit rate 60% among 920;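 active means membrane potential signal shifting up or down by more than 3 SD of buffer-only wells, on both duplicate plates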
HEK293 MPD ctr-2: parental HEK293 membrane potential modulation, confirmation, counter-screen for TRPC6 modulator project, cell-based; shares compounds with TRPC6 inhibitor; membrane potential dye fluorescence; membrane potential signal change, % at 10 µM; hit rate 51% among 2,400;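 active means membrane potential signal moves up or down beyond 5 SD from buffer-only wells, on both duplicate plates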
HEK293 MPD ctr 2-2: second counter-screen for TRPC6 modulators: effect in parental HEK293 cells | inhibition, % at 10 µM | membrane potential dye fluorescence; after compound, maximal acetylcholine stimulation | hit rate 14% among 2,400 | shares compounds with TRPC6 inhibitor | AID 488926;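 active means membrane potential signal drops by more than 5 SD from the mean control signal, in both duplicate plates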;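 further: plate controls were acetylcholine ECmax control wells for no effect and buffer only wells for full effect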
TRPC4 ctr mod: TRPC4 modulation by TRPC6 hit compounds, confirmation, selectivity assay for TRPC6 modulator project, cell-based, HEK293 TRPC4/mu-opioid, membrane potential dye, mouse; shares compounds with TRPC6 inhibitor; membrane potential fluorescence; percent change from control (negative = decrease, positive = increase), % at 10 µM; hit rate 69% among 2,400;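 active means membrane potential signal moved up or down beyond 5 SD of buffer control wells, in both duplicate plates, actives on both sides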;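 further: plate controls were assay buffer wells for no effect and DAMGO maximal-effect wells for full effect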
TRPC4 ctr inh 2: second selectivity test of TRPC6 modulators against mouse TRPC4; shares compounds with TRPC6 inhibitor; HEK293 TRPC4/mu-opioid, membrane potential dye fluorescence; stimulated with maximal-effect DAMGO; inhibition, % at 10 µM; hit rate 55% among 2,400; AID 488928;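 active means drop in membrane potential signal beyond 5 SD of the control wells in both duplicate plates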;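 further: TRPC4 counter screen for TRPC6 hits run under conditions tuned for TRPC6 not TRPC4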
TRPC6 block conf: mouse TRPC6 channel inhibitors, confirmation, HEK293 cells, membrane potential dye, duplicate. AID 488960, 2010. ACh-evoked depolarization. shares compounds with TRPC6 inhibitor. hit rate 43% among 3,300. inhibition, % at 10 µM;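 active means fluorescence ratio falls more than 5 SD below the full-stimulation control mean, in both duplicate runs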;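 further: integrated fluorescence ratio of peak minus minimum over baseline after agonist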
TRPC6 act conf: mouse TRPC6 channel activators, confirmation, HEK293 cells, membrane potential dye, duplicate; activation, % at 10 µM; shares compounds with TRPC6 inhibitor; HEK293-TRPC6 membrane potential dye fluorescence, FDSS; hit rate 11% among 2,800;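 active means ratio signal rise beyond 5 SD above unstimulated control wells' mean, seen in both duplicate runs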;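 further: plate controls were buffer EC0 wells for no effect and acetylcholine ECmax response for full effect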
Active calls of the source: *; i = inactive; · = no result given.

SMILES	TRPC6 inhibitor	TRPC4 act	TRPC6 act	DSG3 Ab inh	TRPC4 potent	TRPC4 block	HEK293 MPD ctr-2	HEK293 MPD ctr 2-2	TRPC4 ctr mod	TRPC4 ctr inh 2	TRPC6 block conf	TRPC6 act conf	others
CC1CCC2[C@@H](C)C(=O)OC3O[C@]4(C)CCC1C32OO4 (stereo partly drawn)	i	i	i	·	i	i	·	·	·	·	·	·
CCNCCNc1ccc([N+](=O)[O-])c2cccnc12	-5.94*	i	i	96.5	18*	i	-288.5%*	i	-39.5%*	54.0%*	72.0%*	i
COc1ccc(NC2Oc3cc4c(cc3C(c3cc(OC)c(OC)c(OC)c3)C2C)OCO4)cc1 (stereo not drawn)	·	·	·	94.5	·	·	·	·	·	·	·	·
C=CCn1c(O)c(C(CC)=Nc2cccc(C(F)(F)F)c2)c(=O)[nH]c1=O	i	i	i	111.8	i	i	·	·	·	·	·	·
CC(Cc1ccccc1Sc1ccccc1)N(C)C (stereo not drawn)	i	i	i	97.0	i	i	·	·	·	·	·	·
COC(=O)C1=C(c2ccc(OCc3ccccc3)cc2)C[C@@H]2CC[C@H]1N2C(=O)NCc1ccc([N+](=O)[O-])cc1	·	·	·	103.5	·	·	·	·	·	·	·	·
CC(Cc1ccccc1Sc1ccc(O)cc1)N(C)C (stereo not drawn)	-6.63*	i	i	108.8	i	i	·	·	·	·	i	i	TRPC4 spec 2=41.0%*;TRPC4 spec=43.4%*;HEK293 MPD ctr 2-1=i;HEK293 MPD ctr-1=4.2%*
Cc1ccc(C[n+]2c(-c3ccc(C)cc3)cc(-c3ccc(C)cc3)cc2-c2ccc(C)cc2)cc1	-6.99*	160*	i	109.3	i	i	·	·	·	·	80.7%*	i	TRPC4 spec 2=56.5%*;TRPC4 spec=-16.3%*;HEK293 MPD ctr 2-1=i;HEK293 MPD ctr-1=-195.5%*
CNc1ccc2nc3ccccc3[n+](C)c2c1	-12.2*	i	i	94.2	i	i	-84.0%*	161.5%*	-48.0%*	51.5%*	86.5%*	i
COc1ccccc1Sc1ccccc1CC(C)N (stereo not drawn)	-5.02*	i	i	100.8	i	i	i	i	i	66.0%*	44.5%*	i
CN1CCN(c2ccc(S(C)(=O)=O)cc2[N+](=O)[O-])CC1	i	i	i	84.8	i	i	·	·	·	·	·	·
CN(C)CCSCc1nnc2n1-c1ccc(Cl)cc1C(c1ccccc1Cl)=NC2	i	i	i	·	i	i	·	·	·	·	·	·
Clc1ccc(N2CC2c2ccncc2)cc1 (stereo not drawn)	i	i	i	109.8	i	i	·	·	·	·	·	·
Cc1nonc1OCCNCCNc1ccc([N+](=O)[O-])c2cccnc12	-5.14*	i	i	98.2	i	i	-179.5%*	i	-37.5%*	75.0%*	48.0%*	i
O=[N+]([O-])c1cccc2c([N+](=O)[O-])cccc12	·	·	·	102.4	·	·	·	·	·	·	·	·
C[n+]1c2ccccc2nc2ccc(NCCO)cc21	-7.42*	i	i	161.2	i	i	-114.5%*	133.0%*	-36.5%*	50.5%*	66.5%*	i
CCCCn1c(O)c(/C=C/C=Nc2ccccc2)c(=O)[nH]c1=O	i	i	i	96.5	i	i	·	·	·	·	·	·
C[N+]12CCC(CC1)C(=C(c1ccccc1)c1ccccc1)C2	-6.83*	i	i	135.2	i	i	·	·	·	·	80.6%*	i	TRPC4 spec 2=i;TRPC4 spec=i;HEK293 MPD ctr 2-1=-12.5%*;HEK293 MPD ctr-1=i
CC(C)c1ccc(C(c2c(O)c3ccccc3oc2=O)c2c(O)c3ccccc3oc2=O)cc1	·	·	·	110.4	·	·	·	·	·	·	·	·
Cn1c(=O)n(C)c2cc([N+](=O)[O-])c(N3CCNCC3)cc21	-6.28*	i	i	96.8	i	i	-276.0%*	69.5%*	-45.5%*	54.5%*	52.0%*	i
O=c1oc2ccccc2c(O)c1C(c1ccc([N+](=O)[O-])cc1)c1c(O)c2ccccc2oc1=O	-7.29*	i	i	89.6	i	i	·	·	·	·	i	i	TRPC4 spec 2=i;TRPC4 spec=i;HEK293 MPD ctr 2-1=i;HEK293 MPD ctr-1=-272.5%*
CC(C#N)CCC#N (stereo not drawn)	·	·	·	103.4	·	·	·	·	·	·	·	·
CC[N+]12CCC(CC1)C(=C(c1ccccc1)c1ccccc1)C2	-6.07*	i	i	103.0	i	i	i	69.0%*	i	i	66.5%*	i

Screens (PubChem BioAssay)
